TNAP act hiacc: TNAP (human) activation, high acceptor | activation factor at 20 µM | 200,000 tested, under 10 active | purified TNAP, CDP-star luminescence, 1 M DEA, 30 min; active compounds read high; 0 = EDTA background, 1 = DMSO-only activity;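 active = activation factor at least 2 at 20 µM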
Target sequence (P05186 whole entry, looked up): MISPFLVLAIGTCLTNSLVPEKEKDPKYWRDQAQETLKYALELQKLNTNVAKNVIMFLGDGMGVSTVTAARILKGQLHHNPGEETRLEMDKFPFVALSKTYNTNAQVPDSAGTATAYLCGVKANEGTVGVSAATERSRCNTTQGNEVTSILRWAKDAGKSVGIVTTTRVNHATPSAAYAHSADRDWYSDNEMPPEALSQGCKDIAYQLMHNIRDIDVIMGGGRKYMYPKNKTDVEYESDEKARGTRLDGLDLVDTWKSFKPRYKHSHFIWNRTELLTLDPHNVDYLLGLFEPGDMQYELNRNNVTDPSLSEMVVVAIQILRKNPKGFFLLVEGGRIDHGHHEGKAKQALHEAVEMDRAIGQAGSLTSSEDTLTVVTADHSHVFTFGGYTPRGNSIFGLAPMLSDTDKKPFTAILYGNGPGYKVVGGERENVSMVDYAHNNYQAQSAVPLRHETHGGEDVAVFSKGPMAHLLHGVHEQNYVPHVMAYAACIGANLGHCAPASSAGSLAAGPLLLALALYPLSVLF
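Dosing: 20 µM single point. System: human TNAP. Amount: TNAP 1/800 final. Incubation: 30 min, room temperature. Read-out: TNAP activation factor scaled between EDTA and DMSO control wells. Signal: luminescence from CDP-star hydrolysis. Medium: 1 M DEA, pH 9.8, Mg2+, Zn2+. Control set: EDTA negative control, DMSO positive control.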
TNAP inh hiacc: TNAP (human) inhibition, high acceptor. P05186. purified TNAP, CDP-star luminescence, 1 M DEA. inhibition, % at 20 µM. hit rate 0.03% among 200,000. AID 1135;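 active = over 50% inhibition of tissue-nonspecific alkaline phosphatase at 20 µM in the single-dose screen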;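 also: plate controls were DMSO wells for no effect and EDTA-quenched wells as full inhibition for full effect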
TNAP inh no acc: inhibitors of human TNAP without phosphate acceptor; hit rate 0.26% among 200,000; purified TNAP, CDP-star luminescence, 30 min; P05186; inhibition, % at 20 µM;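 active = tissue-nonspecific alkaline phosphatase inhibition above about 50% at 20 µM in the single-dose screen, limit read from the data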;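 also: 0% = DMSO negative control and 100% = EDTA positive control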
L major viab: reduces viability of Leishmania major promastigotes; inhibition, % at 10 µM; hit rate 9% among 200,000; resazurin fluorescence viability; in the data active = inhibition above about 50%;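 also: promastigotes grown with compound for 44 hours at 28 °C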
PTEN del growth: PTEN-deleted cell growth suppression; HCT116 PTEN-null viability, CellTiter-Glo, 60 h; active compounds read low; viability, % at 10 µM; hit rate 1.2% among 140,000; AID 827;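 active = viability at or below a set limit, 4 SD under the median of all tested compounds, cut at about 3.7% in these data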;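 also: PTEN knockout HCT116 line with beta catenin targeted HCT116 as companion control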
HCT116 bCat-KO: beta-catenin-lacking colon tumor cell growth suppression. HCT116 beta-catenin knockout viability, CellTiter-Glo, 60 h; active compounds read low. viability, % at 10 µM. hit rate 1.5% among 140,000. AID 818;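 active = viability at or under a set limit, the compound median less 4 SD, cut at about 6% in these data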;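 also: 0% = Hyamine 1622 control at 20 µM and 100% = untreated cell control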
An asterisk follows results filed as active; / = no result shown. A selection: hits, their analogues and other compounds. The true share with any hit is near 9.6%.

SMILES | TNAP act hiacc | TNAP inh hiacc | TNAP inh no acc | L major viab | PTEN del growth | HCT116 bCat-KO
CN1CCN(c2ccc(Cl)cc2NC(=O)/C=C/c2cccc(F)c2)CC1 | 1 | -0.2 | 3.1 | 45.3 | / | /
COc1cc(C=C(c2nc3ccccc3s2)c2nc3ccccc3s2)ccc1O | 0.6 | 35.8 | 16.5 | 96.8* | 44.0 | 51.1
Cn1c(=NC(=O)CN2C(=O)C3CC=CCC3C2=O)sc2ccccc21 (stereo unspecified) | 1 | -3.0 | -4.4 | 98.7* | 80.6 | 82.6
COc1ccccc1C(=O)Nc1nc2cc3c(cc2s1)OCCO3 | 1.1 | -5.9 | -10.1 | 75.2* | / | /
Clc1ncc(Cn2cccn2)s1 | 1 | -3.7 | -9.6 | -8.1 | / | /
COc1c(F)c(F)c(C(=O)Nc2ccc(N3CCN(Cc4ccccc4)CC3)cc2)c(F)c1F | 1.1 | -5.9 | -6.7 | 51.7* | 73.2 | 69.6
CCOc1ccc(-c2nc(-c3ccncc3)no2)cc1OCC | 1 | -4.9 | -11.4 | 89.2* | 89.6 | 86.5
COc1cccc(NC(=O)C(=O)N2CCOCC2)c1 | 1 | 4.0 | -1.6 | -2.4 | 92.8 | 82.0
CN(C)Cc1c(O)ccc2occ(C(=O)c3ccccc3)c12 | 1.1 | -5.3 | -10.2 | 9.4 | 82.3 | 72.3
Cc1cccc(-c2c3c(=O)n(C)c(=O)n(C)c3c3nnc4ccccc4n23)c1 | / | / | / | 1.4 | / | /
Cc1cccc(NC(=O)C2CCN(S(=O)(=O)c3c(C)noc3/C=C/c3ccco3)CC2)n1 | 1 | -3.6 | -5.4 | 98.7* | 33.0 | 51.2
Cc1ccc(C2=NN(C(=S)Nc3ccccc3)C(c3ccco3)C2)cc1 (stereo unspecified) | 1.1 | -6.1 | -10.3 | 56.0* | 40.5 | 52.0
S=c1[nH]cnc2scc(-c3ccccc3)c12 | 1 | 0.1 | -5.3 | 98.8* | 88.5 | 94.5
Cc1ccc(NC(=O)CSCC(=O)N2c3ccccc3CCc3ccccc32)cc1 | 1 | -4.1 | -8.5 | 66.5* | 67.1 | 65.9
CCOCCN1CCN(c2c(CC)c(C)nc3cc(-c4cc(OC)cc(OC)c4)nn23)CC1 | 1.1 | -7.8 | -9.4 | 72.2* | 40.4 | 48.0
O=C(Nc1cccc(S(=O)(=O)N2CCCCC2)c1)c1ccc2ccccc2n1 | 1 | 1.2 | 9.0 | 10.0 | 69.1 | 66.7
CCN(c1ccccc1)S(=O)(=O)c1ccc(Cl)c(NC(=O)CSc2nnc(C)s2)c1 | 1 | -4.7 | -8.2 | -7.8 | / | /
C=CCc1cccc2cc(C(=O)N3CCN(c4ccccn4)CC3)c(=O)oc12 | 1 | -2.9 | -22.3 | -7.4 | / | /
O=C(NCc1cccnc1)c1cc(Sc2ccccc2Cl)nc2ccccc12 | 1 | -3.8 | 23.5 | 77.6* | 61.0 | 62.8
COc1cc(NC(=O)C(C)C)ccc1NC(=O)c1ccco1 | 1.1 | -5.7 | -11.9 | -7.5 | 104.8 | 107.6
CC1CN(Cc2ccccn2)CCC1=O (stereo unspecified) | 1 | 1.3 | -2.6 | 53.3* | 87.4 | 88.1
CCCc1cc2c(=O)n(NC(=O)c3nn(C)cc3[N+](=O)[O-])c(C)nc2s1 | 1 | -3.3 | -18.1 | -1.0 | 109.0 | 92.9
Cc1ccc(-n2nc3c(c2NC(=O)c2ccc4c(c2)OCO4)CS(=O)C3)cc1 (stereo unspecified) | 1 | -1.6 | -9.6 | -3.0 | 95.1 | 92.3
Fc1ccc(N2CCN(c3nc(CN4CCOCC4)nc4scc(-c5ccccc5)c34)CC2)cc1 | 1.1 | -5.1 | -17.7 | 66.9* | / | /
CCOC(=O)c1c(NC(=O)CN2C(=O)NC3(CCC(C)CC3)C2=O)sc(C)c1-c1ccc(C)cc1 (stereo unspecified) | 1.1 | -10.1 | 0.0 | -3.2 | 56.5 | 48.8
SMILES | TNAP act hiacc | TNAP inh hiacc | TNAP inh no acc | L major viab | PTEN del growth | HCT116 bCat-KO
O=C(CSCc1c(Cl)cccc1Cl)Nc1ccc2c(c1)OCCO2 | 1 | -3.1 | -24.0 | 7.4 | 79.9 | 85.3
Cc1cc(C)n(-c2ccc(Cl)c(C(=O)Nc3cc(C(F)(F)F)ccc3Cl)n2)n1 | 1 | 1.6 | 1.3 | 0.3 | 84.0 | 91.1
CC(=O)Nc1ccc(N2C(=O)c3ccc(C(=O)Nc4nnc(SCc5ccc(F)cc5)s4)cc3C2=O)cc1 | 1 | 0.0 | -3.6 | 10.0 | / | /
CCOc1ccccc1-n1nnnc1SCC(=O)NCc1ccco1 | 1 | -2.2 | -6.1 | -7.2 | / | /
CC(C)n1cc(CN2CCN(CCc3ccccc3)C(CCO)C2)cn1 (stereo unspecified) | 1.1 | -5.4 | -5.6 | 27.6 | / | /
CC(C)CC(=O)OCC(=O)Nc1ccccc1Sc1ccccc1 | 1.1 | -9.0 | -10.4 | -6.0 | 87.6 | 91.3
CN1CCN(c2nc(-c3cccnc3)nc3ccccc23)CC1 | 1.1 | -6.0 | 4.7 | 38.9 | 73.0 | 55.5
CCn1c(SCC(=O)c2ccc(NC(C)=O)c(OC)c2)nnc1-c1ccc(NS(C)(=O)=O)cc1 | 1 | -3.0 | -12.1 | 63.6* | 94.7 | 87.8
CCOc1cc(C(=O)Nc2nnc(CC)s2)ccc1OCC(=O)N1CCOCC1 | 1.1 | -5.9 | -8.7 | -6.1 | 101.2 | 86.0
FC(F)(F)c1cccc(N2CCN(C(=S)NC3CCCCC3)CC2)c1 | 1 | 0.6 | -17.7 | 97.1* | 67.6 | 79.1
O=C(Nn1c(C2CCCCC2)nc2ccccc2c1=O)c1ccc([N+](=O)[O-])cc1Cl | 1 | 2.8 | -1.6 | 9.2 | 92.8 | 98.8
CC1CCCN(CC(=O)Nc2ccc(S(=O)(=O)N3CCCCCC3)cc2)C1 (stereo unspecified) | 1 | -4.7 | -8.0 | 83.6* | 84.3 | 76.1
Cc1ccc(-n2nc3c(c2NC(=O)C(C)(C)C)CSC3)c(C)c1 | 1 | -1.9 | -6.8 | 0.0 | 88.8 | 84.1
O=C(Nc1ccc(F)cc1)c1ccccc1Oc1ccc(C(F)(F)F)cc1[N+](=O)[O-] | 1 | -2.9 | 1.3 | 97.2* | 29.5 | 55.5
CC(=O)c1ccc(OC(=O)CCN2c3ccccc3Sc3ccccc32)cc1 | 1.1 | -8.1 | -0.6 | 53.2* | 99.3 | 95.8
CCCc1n[nH]c2c1C(=O)CC(C)(C)C2 | 1 | -3.7 | 63.9* | -2.6 | 97.2 | 99.8
CN(CC(=O)Nc1cc(S(=O)(=O)N2CCOCC2)ccc1Cl)C1CCS(=O)(=O)C1 (stereo unspecified) | 1 | -1.0 | -12.9 | -4.2 | / | /
CC(C)(C)n1[nH]c2c3c(ccc2c1=O)C(=O)c1ccccc1C3=O | 1 | 0.9 | -5.0 | 95.3* | 7.8 | 7.4
CC(C)(C)c1ccc(CN2C3=NCCCN3c3ccccc32)cc1 | 1 | -4.1 | -13.2 | 100.5* | 2.9* | 3.9*
COc1ccc(N2C(=O)C(CC(=O)Nc3ccc(F)cc3)N(CCc3ccc(OC)c(OC)c3)C2=O)cc1 (stereo unspecified) | 1.1 | -6.7 | -18.0 | 6.3 | / | /
COc1cc(NC(=S)NC(=O)c2ccco2)ccc1NC(=O)C(C)C | 1 | -0.4 | -2.5 | 85.9* | / | /
Cc1cc(C)cc(NC(=O)CSc2ccc(-c3ccco3)nn2)c1 | 1 | -2.0 | -0.6 | 50.9* | 91.7 | 81.0
Clc1ccc(OCCCNCc2ccccc2)c(Br)c1 | 1 | -1.3 | -9.2 | 91.4* | 1.7* | 1.2*
COc1ccccc1NS(=O)(=O)c1ccc(Cl)c(NC(=S)NC(=O)C2CCCC2)c1 | 1 | -2.5 | -6.8 | 26.6 | 71.3 | 91.7
